In PMC7901021 (ACS chemical biology, 2021):
Values belong to the compound of their own block, whether it stands above or below them.

Assays:
MONOMAC6 and NB4 cells = settings: cited from earlier work
ALKBH5 [1] = target: T1, ALKBH5 (Homo sapiens, UniProt Q6P6C2); settings: cited from earlier work
FTO [2] = target: T2, FTO (Homo sapiens, UniProt Q9C0B1); settings: read-out: reported IC50 against FTO; cited from earlier work
[3] = precipitation in assay buffer; format: physicochemical; settings: dose response could not be determined
[4] = tested on: GSC-23 patient-derived GSC neurospheres; assay: neurosphere formation assay; format: cell-based, human; settings: GSC-23, 20 μM, 2 days
Method in brief: (§1)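 Neurospheres of patient-derived glioblastoma stem cell lines, with normal human neural stem cells run alongside, were exposed to 20 μM test compound for 2 days. Wells were imaged by bright field, and neurosphere size was quantified by image analysis from more than 50 neurospheres per group. Groups were compared by Student's t test.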

[5] = tested on: healthy human neural stem cells (hNSCs) neurospheres; assay: neurosphere formation assay; format: cell-based; settings: 20 μM
Method in brief: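 Normal human neural stem cells were grown as neurospheres and treated with the test compound at 20 μM for 2 days. Neurospheres were imaged by bright field and sized by ImageJ, with more than 50 neurospheres per group. Comparisons by Student's t test.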

[6] = tested on: GBM-6 patient-derived GSC neurospheres; assay: neurosphere formation assay; format: cell-based, human; settings: GBM-6, 20 μM, 2 days
Method in brief: as §1

FTO [7] = target: T2, FTO; assay: m6A7-Broccoli fluorescence enzymatic inhibition assay; format: biochemical; settings: for preference for FTO over ALKBH5: FTO vs ALKBH5 IC50
FTO [8] = target: T2, FTO; assay: steady-state inhibition kinetics; format: biochemical; settings: vmax independent of inhibitor concentration; substrate 0-10 μM
[9] = tested on: m6A and m6Am levels in GSCs; assay: quantification of m6A and m6Am by HPLC-MS/MS/MS; format: cell-based, human
[10] = tested on: TS576 patient-derived GSC neurospheres; assay: neurosphere formation assay; format: cell-based, human; settings: 2 days
[11] = tested on: m6A mRNA levels in TS576 cells; assay: m6A dot blot assay of purified mRNA; format: cell-based, human; settings: 30 μM, does not distinguish m6A and m6Am
Method in brief: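 TS576 patient-derived GSCs were treated with the test compound or DMSO, and mRNA was purified from them. m6A in the mRNA was assessed by dot blot. shControl versus shFTO knockdown in TS576 served as the reference for m6A change.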

ALKBH5 [12] = target: T1, ALKBH5; assay: m6A7-Broccoli fluorescence enzymatic inhibition assay; format: biochemical; settings: for selectivity between FTO and ALKBH5 (in words): comparison of IC50 toward both demethylases
[13] = tested on: orthotopically transplanted GSC tumors; settings: cited from earlier work

T2 sequence (Q9C0B1 whole entry): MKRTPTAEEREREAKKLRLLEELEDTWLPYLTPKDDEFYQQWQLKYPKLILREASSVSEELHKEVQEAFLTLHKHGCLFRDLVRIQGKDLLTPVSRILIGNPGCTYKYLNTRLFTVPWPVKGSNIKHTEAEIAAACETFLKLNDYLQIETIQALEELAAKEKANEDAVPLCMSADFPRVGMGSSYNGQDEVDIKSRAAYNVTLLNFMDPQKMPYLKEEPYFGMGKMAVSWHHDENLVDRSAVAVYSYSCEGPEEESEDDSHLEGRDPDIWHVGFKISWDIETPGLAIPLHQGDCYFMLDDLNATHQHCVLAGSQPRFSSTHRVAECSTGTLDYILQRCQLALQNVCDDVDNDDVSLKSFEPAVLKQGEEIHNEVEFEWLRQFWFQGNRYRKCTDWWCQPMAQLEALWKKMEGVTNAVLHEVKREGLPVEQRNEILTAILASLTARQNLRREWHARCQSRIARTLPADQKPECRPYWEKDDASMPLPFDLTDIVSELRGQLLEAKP
T1 sequence (Q6P6C2 whole entry): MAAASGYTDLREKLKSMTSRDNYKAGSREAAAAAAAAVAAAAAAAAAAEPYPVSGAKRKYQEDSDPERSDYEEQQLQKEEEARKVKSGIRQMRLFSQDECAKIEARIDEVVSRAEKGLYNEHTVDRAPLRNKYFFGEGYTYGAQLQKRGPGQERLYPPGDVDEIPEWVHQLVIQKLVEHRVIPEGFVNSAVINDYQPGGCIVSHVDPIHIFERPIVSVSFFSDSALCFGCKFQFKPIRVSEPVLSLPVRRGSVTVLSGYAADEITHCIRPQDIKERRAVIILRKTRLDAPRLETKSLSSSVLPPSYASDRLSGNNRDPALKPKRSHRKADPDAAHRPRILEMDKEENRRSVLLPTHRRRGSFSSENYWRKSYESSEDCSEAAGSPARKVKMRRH

Structure (SMILES): Cc1noc(C)c1-c1cc(Cl)c(Nc2ccccc2C(=O)O)c(Cl)c1 [FB23]
cellular uptake (MONOMAC6 and NB4 cells): poor cellular uptake

Structure (SMILES): Cc1noc(C)c1-c1cc(Cl)c(Nc2ccccc2C(=O)NO)c(Cl)c1 [FB23–2]
cellular concentration relative to FB23 (MONOMAC6 and NB4 cells; MONOMAC6 and NB4 cells): 3−10 ×
inhibition of FTO at 50 μM (stated as selectivity against ALKBH5) (ALKBH5 [1]): little to no inhibition
IC50 (FTO [2]): 2.6 µM

Structure (SMILES): Cc1ccc2cc(-c3cncnc3)ccc2n1 [FTO-07]
inhibition of ALKBH5 at the highest concentration measured (ALKBH5 [12]): no measurable inhibition

Structure (SMILES): COc1ccc2cc(-c3cnc(OC)nc3)ccc2c1 [FTO-08]
selectivity between FTO and ALKBH5 (in words) (ALKBH5 [12]): equivalent inhibitors toward both demethylases

Structure (SMILES): Nc1ncc(-c2cccc(Nc3ccccc3)c2)cn1 [FTO-09]
potency toward ALKBH5 over FTO (ALKBH5 [12]; ALKBH5 vs FTO IC50): ~10 times
selectivity between FTO and ALKBH5 (in words) (ALKBH5 [12]): distinct preference toward ALKBH5 over FTO

Structure (SMILES): Nc1ncc(-c2ccc3cc(O)ccc3c2)cn1 [FTO-10]
selectivity between FTO and ALKBH5 (in words) (ALKBH5 [12]): equivalent inhibitors toward both demethylases

Structure (SMILES): COc1ncc(-c2ccc3nc(C)ccc3c2)cn1 [FTO-11]
selectivity between FTO and ALKBH5 (in words) (ALKBH5 [12]): equivalent inhibitors toward both demethylases

Structure (SMILES): Nc1ncc(-c2cccc(OCc3ccccc3)c2)cn1 [FTO-13]
selectivity between FTO and ALKBH5 (in words) (ALKBH5 [12]): distinct preference toward ALKBH5 over FTO

Structure (SMILES): COCCNc1ncc(-c2ccc3nc(C)ccc3c2)cn1 [FTO-19]
selectivity between FTO and ALKBH5 (in words) (ALKBH5 [12]): equivalent inhibitors toward both demethylases

Structure (SMILES): Cc1ccc(Cl)c(Nc2ccccc2C(=O)O)c1Cl [MA, meclofenamic acid]
inhibition of FTO at 50 μM (stated as selectivity against ALKBH5) (ALKBH5 [1]): little to no inhibition
lifespan ([13]; intracranial GSC xenograft mice): prolong lifespan
tumor progression in vivo ([13]; orthotopically transplanted GSC tumors): prevented tumor progression in vivo

The next lines start with results.

precipitation in assay buffer [3]: significant precipitation
Structure (SMILES): COc1ncc(-c2cccc(OCc3ccccc3)c2)cn1 [FTO-03]

size of neurospheres [5]: no alteration in neurosphere size
potency toward FTO relative to MA (FTO [7]; ratio of IC50 to MA (12.5 μM)): approximately 4 ×
mechanism of inhibition (FTO [8]): competitive mechanism of inhibition
Structure (SMILES): COc1ncc(-c2ccc3nc(N)sc3c2)cn1 [FTO-04]
size of neurospheres [4]: significantly decrease the size of neurospheres
size of neurospheres [6]: significantly decrease the size of neurospheres
increase in m6A levels relative to DMSO control [9]: ~ 1.4 ×
increase in m6Am levels relative to DMSO control [9]: ~ 3.2 ×
size of neurospheres ([10]; TS576, 20 μM): significantly decrease the size of neurospheres
size of neurospheres vs vehicle control ([10]; TS576, 30 μM): significant reduction in size of the neurospheres
m6A mRNA levels relative to DMSO control (dot blot) [11]: increased

IC50 (ALKBH5 [12]): > 40 µM
inhibition of ALKBH5 at the highest concentration measured (ALKBH5 [12]): no measurable inhibition
preference for FTO over ALKBH5 (FTO [7]): ≥ 5 fold
Structure (SMILES): COc1ccc2cc(-c3cncnc3)ccc2c1 [FTO-05]

preference for FTO over ALKBH5 (FTO [7]): ≥ 5 fold
Structure (SMILES): COc1ncc(-c2ccc(CO)c(OC)c2)cn1 [FTO-06]

IC50 (ALKBH5 [12]): > 40 µM
inhibition of ALKBH5 at the highest concentration measured (ALKBH5 [12]): no measurable inhibition
preference for FTO over ALKBH5 (FTO [7]): ≥ 5 fold
Structure (SMILES): COc1ccc2cc(-c3cnc(N)nc3)ccc2c1 [FTO-12]

precipitation in assay buffer [3]: significant precipitation
Structure (SMILES): COCCNc1ncc(-c2ccc3cc(OC)ccc3c2)cn1 [FTO-15]

inhibition of ALKBH5 at the highest concentration measured (ALKBH5 [12]): no measurable inhibition
Structure (SMILES): COCCNc1ncc(-c2ccc(OCc3ccccc3)cc2)cn1 [FTO-18]

preference for FTO over ALKBH5 (FTO [7]): ≥ 5 fold
Structure (SMILES): COCCNc1ncc(-c2ccc(CO)c(OC)c2)cn1 [FTO-20]
